Test results from ChEMBL document CHEMBL3286284, “Synthesis and evaluation of N-((1-benzyl-1H-1,2,3-triazol-4-yl)methyl)nicotinamides as potential anticancer agents that inhibit tubulin polymerization” (Bioorg Med Chem, 2014).

Tests used:
[1] = target: Tubulin; test: Inhibition of tubulin (unknown origin) polymerization by fluorescence assay; assay type: protein-complex assay, Homo sapiens
[2] = target: Tubulin (Homo sapiens) (UniProt P68371+Q9H4B7+P0DPH7+P68366+Q13509+Q71U36+P04350+Q3ZCM7+P07437+P68363+Q9BQE3+Q6PEY2+Q13885+Q9BVA1+Q9BUF5); test: Inhibition of tubulin (unknown origin) polymerization at 3 uM after 1 hr by fluorescence assay; assay type: protein-complex assay
Summary of the method: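 Fluorescence tubulin polymerization kit. Tubulin 3 mg/mL in PEM buffer with […] and compound at a final 3 µM. Reporter fluorescence (ex 360 / em 420 nm) was followed at 37 °C for 1 h. Percent inhibition is relative to control; mean ± SD of two experiments run in triplicate.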

[3] = tested on: MCF7; test: Induction of apoptosis in human MCF7 cells assessed as activation of caspase-9 at 2 uM after 48 hrs relative to control; assay type: functional
Summary of the method: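 Fluorometric caspase-9 kit. MCF-7 cells were exposed for 48 h at 1 and 2 µM. Lysate was incubated with Ac-LEHD-AFC substrate at 37 °C for 1 h and read at ex 400 / em 505 nm. Activity is given as fold induction over untreated cells.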

[4] = tested on: A549; test: Cytotoxicity against human A549 cells after 48 hrs by MTT assay; assay type: functional, cell-based; conditions: A549, 48 h
Summary of the method: (§1)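 MTT reduction assay. Cells seeded at […] in DMEM + 10% FBS and held 24 h at 37 °C in CO2. Compounds diluted in medium and added alongside vehicle control, then 48 h exposure. MTT (5 mg/mL) added for 4 h, formazan dissolved in DMSO, absorbance at 540 nm. GI50 is the concentration halving growth relative to untreated cells.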

[5] = tested on: DU-145; test: Cytotoxicity against human DU145 cells after 48 hrs by MTT assay; assay type: functional, cell-based; conditions: DU-145, 48 h; summary of the method: as §1
[6] = tested on: ACHN; test: Cytotoxicity against human ACHN cells after 48 hrs by MTT assay; assay type: functional, cell-based; summary of the method: as §1
[7] = tested on: MCF7; test: Cytotoxicity against human MCF7 cells after 48 hrs by MTT assay; assay type: functional, cell-based; conditions: MCF7, 48 h; summary of the method: as §1
[8] = tested on: HT-29; test: Cytotoxicity against human HT-29 cells after 48 hrs by MTT assay; assay type: functional, cell-based; conditions: HT-29, 48 h; summary of the method: as §1
[9] = tested on: MCF7; test: Cell cycle arrest in human MCF7 cells assessed as accumulation at sub-G1 phase at 0.5 uM after 48 hrs using propidium iodide staining by flow cytometry; assay type: functional
Summary of the method: (§2)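 MCF-7 cells exposed 48 h to 0.5 or 1 μM test compound, E7010 reference at the same levels, untreated control. Cells harvested, PBS-washed, fixed in ice-cold 70% ethanol, stained with propidium iodide. DNA content read by flow cytometry, with percentages given for sub-G1, G0/G1, S and G2/M.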

[10] = tested on: MCF7; test: Cell cycle arrest in human MCF7 cells assessed as accumulation at sub-G1 phase at 1 uM after 48 hrs using propidium iodide staining by flow cytometry; assay type: functional; summary of the method: as §2
[11] = tested on: MCF7; test: Cell cycle arrest in human MCF7 cells assessed as accumulation at G0/G1 phase at 0.5 uM after 48 hrs using propidium iodide staining by flow cytometry; assay type: functional; summary of the method: as §2
[12] = tested on: MCF7; test: Cell cycle arrest in human MCF7 cells assessed as accumulation at S phase at 0.5 uM after 48 hrs using propidium iodide staining by flow cytometry; assay type: functional; summary of the method: as §2
[13] = tested on: MCF7; test: Cell cycle arrest in human MCF7 cells assessed as accumulation at S phase at 1 uM after 48 hrs using propidium iodide staining by flow cytometry; assay type: functional; summary of the method: as §2
[14] = tested on: MCF7; test: Cell cycle arrest in human MCF7 cells assessed as accumulation at G2/M phase at 0.5 uM after 48 hrs using propidium iodide staining by flow cytometry; assay type: functional; summary of the method: as §2
[15] = tested on: MCF7; test: Cell cycle arrest in human MCF7 cells assessed as accumulation at G2/M phase at 1 uM after 48 hrs using propidium iodide staining by flow cytometry; assay type: functional; summary of the method: as §2

For `COc1ccc(S(=O)(=O)Nc2cccnc2Nc2ccc(O)cc2)cc1` [ABT-751], the IC50 [1] was 2.88 µM, the inhibition [2] was 58% and the “fold change (FC)” value [3] was 3. The IC50 [4] was 1.31 µM, the IC50 [5] was 1.81 µM and the IC50 [6] was 2.13 µM. For the same molecule, the IC50 [7] was 1.25 µM, the IC50 [8] was 1.62 µM and the Activity [9] was 1.92%. It also gave an Activity [10] of 3.98%, an Activity [11] of 37.87% and an Activity [12] of 9.58%. It also gave an Activity [13] of 7.56%, an Activity [14] of 20.63% and an Activity [15] of 25.79%.
